Assay results taken from ChEMBL document CHEMBL3217582, “Design of symmetrical and nonsymmetrical N,N-dimethylaminopyridine derivatives as highly potent choline kinase alpha inhibitors” (Medchemcomm, 2013).
The source made the active and inactive calls. The rule behind the calls is not given here.

Legend:
HCT-116 = experiment: Growth inhibition of human HCT116 cells overexpressing CHKA2 after 72 hrs by sulforhodamine assay; format: functional; settings: HCT-116, 72 h
Summary of the method: (§1)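 A549 (DMEM) or HCT-116 (RPMI-1640) cells in 10% FCS, 37°C, 5% CO2. Cells treated 24 h after seeding with 9 inhibitor concentrations, six replicates, for 72 h. Fixed with 10% TCA, stained with 0.4% SRB, read at 540 nm. GI50 from variable-slope sigmoidal fit of percent-of-control curves.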

A549 = experiment: Growth inhibition of human A549 cells overexpressing CHKA2 after 72 hrs by sulforhodamine assay; format: functional; settings: A549, 72 h; summary of the method: as §1
[1] = Inhibition of recombinant delta49N CHKA2 (unknown origin) assessed as ADP formation using choline as substrate by enzyme coupled assay; set-up: species or system Homo sapiens
Summary of the method: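 Δ49N CHKA2 (20 ng) with 72 µM choline and 450 µM ATP (both at KM) in 100 mM Tris pH 7.5, 100 mM KCl, 10 mM MgCl2. Coupled system: 500 µM PEP, pyruvate kinase, LDH, 250 µM NADH. Inhibitor at varying concentrations. ADP formation followed as NADH loss at 340 nm. IC50 from variable-slope sigmoidal least-squares fit.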

Homo sapiens [2] = organism: Homo sapiens; experiment: Competitive inhibition of recombinant delta49N CHKA2 (unknown origin) using 40 uM to 20 mM choline as substrate by Lineweaver-burk plot analysis in presence of 450 uM ATP
Choline kinase alpha [3] = biological target: T1, Choline kinase alpha (Homo sapiens, UniProt P35790); experiment: Inhibition of CHKA in human HCT116 cells assessed as [3H]phosphocholine formation using [3H]choline chloride as substrate incubated for 1 hr prior to substrate addition measured after 1 hr by scintillation counting analysis; format: cell-based, HCT-116; settings: for inhibition: HCT-116
Summary of the method: (§2)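 HCT-116 cells pretreated 1 h with 0.16, 0.8, 4, 20 or 100 µM inhibitor. Then pulsed 1 h with [3H]choline chloride (0.5 µCi/mL). Cells washed in cold PBS and extracted with methanol/chloroform. Choline removed with tetraphenylborate in heptan-4-one. Aqueous phosphocholine counted by liquid scintillation and compared with untreated controls.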

Choline kinase alpha [4] = biological target: T1, Choline kinase alpha; experiment: Inhibition of CHKA in human HCT116 cells assessed as [3H]phosphocholine formation using [3H]choline chloride as substrate at 6.5 +/-4 uM incubated for 1 hr prior to substrate addition measured after 1 hr by scintillation counting analysis; format: cell-based; settings: HCT-116; summary of the method: as §2
Target sequence in this assay (P35790 whole entry, looked up): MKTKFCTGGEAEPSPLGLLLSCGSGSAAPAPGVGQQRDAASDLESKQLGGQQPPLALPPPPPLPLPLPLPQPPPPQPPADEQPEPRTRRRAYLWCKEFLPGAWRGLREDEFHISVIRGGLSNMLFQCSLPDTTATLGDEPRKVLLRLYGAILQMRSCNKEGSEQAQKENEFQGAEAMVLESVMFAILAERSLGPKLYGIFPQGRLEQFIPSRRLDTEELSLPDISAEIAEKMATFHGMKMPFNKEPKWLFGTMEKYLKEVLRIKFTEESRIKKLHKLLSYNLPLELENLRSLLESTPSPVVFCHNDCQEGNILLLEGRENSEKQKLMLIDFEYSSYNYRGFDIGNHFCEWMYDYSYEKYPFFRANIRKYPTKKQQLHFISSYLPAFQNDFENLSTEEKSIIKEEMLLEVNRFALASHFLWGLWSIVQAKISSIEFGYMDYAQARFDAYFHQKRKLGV

Homo sapiens [5] = organism: Homo sapiens; experiment: Competitive inhibition of recombinant delta49N CHKA2 (unknown origin) using 72 uM choline as substrate by Lineweaver-burk plot analysis in presence of 10 uM to 5 mM ATP
Choline kinase alpha [6] = biological target: T1, Choline kinase alpha; experiment: Inhibition of CHKA in human HCT116 cells assessed as [3H]phosphocholine formation using [3H]choline chloride as substrate at 2.4 +/-1 uM incubated for 1 hr prior to substrate addition measured after 1 hr by scintillation counting analysis; format: cell-based; settings: HCT-116; summary of the method: as §2
Target sequence in this assay (P35790 whole entry, looked up): as above

Homo sapiens [7] = organism: Homo sapiens; experiment: Mixed inhibition of recombinant delta49N CHKA2 (unknown origin) using choline as substrate by Lineweaver-burk plot analysis in presence of ATP

| Structure (SMILES) | GI50 (HCT-116) | GI50 (A549) | IC50 [1] | inhibition (Homo sapiens [2]) | EC50 (Choline kinase alpha [3]) | inhibition (Choline kinase alpha [3]) | inhibition (Choline kinase alpha [4]) | inhibition (Homo sapiens [5]) | inhibition (Choline kinase alpha [6]) | inhibition (Homo sapiens [7]) |
| --- | --- | --- | --- | --- | --- | --- | --- | --- | --- | --- |
| CN(C)c1cc[n+](CCCCCCCCCC[n+]2ccc(N(C)C)cc2)cc1 | 2.8 µM | 4.2 µM | 0.67 µM |  |  |  |  |  |  |  |
| CN(C)c1cc[n+](CCCCCCCCCCCCn2cnc3c(N)ncnc32)cc1 | 4.1 µM | 5.3 µM | 0.8 µM |  |  |  |  |  |  | Active |
| CN(C)c1cc[n+](CCCCCCCC[n+]2ccc(N(C)C)cc2)cc1 | 2.5 µM | 3.3 µM | 2.7 µM |  |  |  |  |  |  |  |
| CN(C)c1cc[n+](CCCCCCCCC[n+]2ccc(N(C)C)cc2)cc1 | 2.6 µM | 4 µM | 1.3 µM |  |  |  |  |  |  |  |
| CN(C)c1cc[n+](CCOCCOCCOCC[n+]2ccc(N(C)C)cc2)cc1 | > 1000 µM |  |  |  |  |  |  |  |  |  |
| CN(C)c1cc[n+](CCOCCOCCOCCn2cnc3ccccc32)cc1 | > 1000 µM |  |  |  |  |  |  |  |  |  |

These reach a lower GI50 (HCT-116). Values come first.

| GI50 (HCT-116) | GI50 (A549) | IC50 [1] | inhibition (Homo sapiens [2]) | EC50 (Choline kinase alpha [3]) | inhibition (Choline kinase alpha [3]) | inhibition (Choline kinase alpha [4]) | inhibition (Homo sapiens [5]) | inhibition (Choline kinase alpha [6]) | inhibition (Homo sapiens [7]) | Structure (SMILES) |
| --- | --- | --- | --- | --- | --- | --- | --- | --- | --- | --- |
| 2 µM | 1.6 µM | 0.29 µM |  |  |  |  |  |  |  | CN(C)c1cc[n+](CCCCCCCCCCC[n+]2ccc(N(C)C)cc2)cc1 |
| 0.69 µM | 1.3 µM | 5.1 µM |  |  |  |  |  |  |  | CN(C)c1cc[n+](CCCCCCCCCCCCn2cnc3ccccc32)cc1 |
| 0.64 µM | 0.38 µM | 0.27 µM | Active | 1.3 µM | Dose-dependent effect | > 75% | inactive | > 75% |  | CN(C)c1cc[n+](CCCCCCCCCCCC[n+]2ccc(N(C)C)cc2)cc1 |
| 0.29 µM | 0.33 µM | 0.15 µM |  | 0.52 µM | Dose-dependent effect | > 75% |  | > 75% |  | CN(C)c1cc[n+](CCCCCCCCCCCCCC[n+]2ccc(N(C)C)cc2)cc1 |
